Experimental data taken from ChEMBL document CHEMBL1133624, “Benzothiadiazine dioxide dibenzyl derivatives as potent human cytomegalovirus inhibitors: synthesis and comparative molecular field analysis” (J Med Chem, 2000).
pIC50: −log10 of the molar value.

What was measured:
Human betaherpesvirus 5 = assay: Concentration required to reduce viral plaque formation by Human Cytomegalovirus (HCMV) (strain AD-169) in MRC-5 cells; format: functional, organism-based; conditions: Human betaherpesvirus 5, MRC5
MRC5 = assay: Concentration required to reduce MRC-5 cell growth by 50%; format: functional; conditions: Homo sapiens
Method in brief: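 MRC-5 fibroblasts seeded at 5 × 10³ cells/well, left to proliferate 24 h, then exposed to different concentrations of test compound (duplicate). After 3 days at 37 °C in 5% CO₂, cell number counted with a Coulter counter.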

Compound | pIC50 (Human betaherpesvirus 5) | CC50 (MRC5) [µM]
O=C1c2ccccc2N(Cc2ccc(-c3ccccc3)cc2)S(=O)(=O)N1Cc1ccc(-c2ccccc2)cc1 | 4.33 | > 47
O=C1c2ccccc2N(Cc2ccc([N+](=O)[O-])cc2)S(=O)(=O)N1Cc1ccccc1 | 5.10 | > 59
O=C1c2ccccc2N(CCc2ccccc2)S(=O)(=O)N1Cc1ccccc1 | 5.12 | > 64
Cc1ccc(CN2c3ccccc3C(=O)N(Cc3ccccc3)S2(=O)=O)cc1 | 5.60 | > 63
COc1ccc(CN2c3ccccc3C(=O)N(Cc3ccccc3)S2(=O)=O)cc1 | 5.15 | > 61
COc1ccc(CCN2c3ccccc3C(=O)N(Cc3ccccc3)S2(=O)=O)cc1 | 5.40 | > 59
O=S1(=O)N=C(OCc2ccccc2)c2ccccc2N1Cc1ccccc1 | 5.10 | > 66
O=C1c2ccccc2N(Cc2ccc(Cl)c(Cl)c2)S(=O)(=O)N1Cc1ccc(Cl)c(Cl)c1 | 4.82 | > 48
O=C1c2ccccc2N(Cc2ccc(Cl)cc2)S(=O)(=O)N1Cc1ccccc1 | 5.44 | > 60
O=C1c2ccccc2N(Cc2ccccc2)S(=O)(=O)N1Cc1ccc(Cl)cc1 | 5.22 | > 60
O=C1c2ccccc2N(CCCc2ccccc2)S(=O)(=O)N1Cc1ccccc1 | 4.74 | > 57
COc1ccc(CN2c3ccccc3C(OCc3ccccc3)=NS2(=O)=O)cc1 | 4.21 | > 61
O=[N+]([O-])c1ccc(COC2=NS(=O)(=O)N(Cc3ccc([N+](=O)[O-])cc3)c3ccccc32)cc1 | 4.28 | > 53
O=S1(=O)N=C(OCc2ccc(Cl)c(Cl)c2)c2ccccc2N1Cc1ccc(Cl)c(Cl)c1 | 4.32 | > 48
Cc1ccc(C(=O)CN2c3ccccc3C(=O)N(Cc3ccccc3)S2(=O)=O)cc1 | 5.55 | > 59
O=C1c2ccccc2N(Cc2cccnc2)S(=O)(=O)N1Cc1ccccc1 | 4.88 | 66
Cc1ccc(CN2c3ccccc3C(OCc3ccccc3)=NS2(=O)=O)cc1 | 5.00 | > 63
O=C1c2ccccc2N(Cc2cccc(Cl)c2)S(=O)(=O)N1Cc1ccccc1 | 5.44 | > 60
O=S1(=O)N=C(OCc2ccc(-c3ccccc3)cc2)c2ccccc2N1Cc1ccc(-c2ccccc2)cc1 | 4.33 | > 47
O=S1(=O)N=C(OCc2ccc(C(F)(F)F)cc2)c2ccccc2N1Cc1ccc(C(F)(F)F)cc1 | 4.64 | > 48
CC(C)CN1c2ccccc2C(=O)N(Cc2ccccc2)S1(=O)=O | 4.84 | 72

Compound | pIC50 (Human betaherpesvirus 5) | CC50 (MRC5) [µM]
O=C1c2ccccc2N(Cc2ccc(C(F)(F)F)cc2)S(=O)(=O)N1Cc1ccc(C(F)(F)F)cc1 | 4.82 | > 48
O=C1c2ccccc2N(Cc2ccccc2)S(=O)(=O)N1Cc1ccccc1 | 5.28 | > 66
O=C1c2ccccc2N(Cc2ccccc2)S(=O)(=O)N1Cc1ccccc1Cl | 4.92 | > 60
O=C1c2ccccc2N(Cc2ccccc2-c2ccccc2)S(=O)(=O)N1Cc1ccccc1 | 4.36 | > 55
O=C(CN1c2ccccc2C(=O)N(Cc2ccccc2)S1(=O)=O)c1ccccc1 | 4.61 | > 61
COc1ccc(C(=O)CN2c3ccccc3C(=O)N(Cc3ccccc3)S2(=O)=O)cc1 | 5.49 | > 57
O=C1c2ccccc2N(Cc2ccc(Cl)c(Cl)c2)S(=O)(=O)N1Cc1ccccc1 | 5.40 | > 56
O=C1c2ccccc2N(Cc2ccc(Cl)cc2)S(=O)(=O)N1Cc1ccc(Cl)cc1 | 5.48 | > 56
O=S1(=O)N=C(OCc2ccccc2)c2ccccc2N1Cc1ccc(Cl)c(Cl)c1 | 4.59 | > 56
O=C1c2ccccc2N(CC2CCCCC2)S(=O)(=O)N1Cc1ccccc1 | 4.81 | > 65
C#CCCN1c2ccccc2C(=O)N(Cc2ccccc2)S1(=O)=O | 4.12 | 77
N#Cc1ccc(CN2c3ccccc3C(OCc3ccccc3)=NS2(=O)=O)cc1 | 4.54 | > 62
O=C1c2ccccc2N(Cc2ccc([N+](=O)[O-])cc2)S(=O)(=O)N1Cc1ccc([N+](=O)[O-])cc1 | 4.28 | > 53
O=C1c2ccccc2N(Cc2ccc(C(F)(F)F)cc2)S(=O)(=O)N1Cc1ccccc1 | 5.48 | > 56
N#Cc1ccc(CN2c3ccccc3C(=O)N(Cc3ccccc3)S2(=O)=O)cc1 | 5.10 | > 62
O=C1c2ccccc2N(Cc2cccc3ccccc23)S(=O)(=O)N1Cc1ccccc1 | 4.94 | > 58
Nc1nc2c(ncn2COC(CO)CO)c(=O)[nH]1 [GANCICLOVIR] | 5.23 | > 98
O=C1c2ccccc2N(Cc2ccccc2Cl)S(=O)(=O)N1Cc1ccccc1 | 5.32 | > 60
COc1ccc(CN2C(=O)c3ccccc3N(Cc3ccc(OC)cc3)S2(=O)=O)cc1 | 4.24 | > 57
O=C1c2ccccc2N(Cc2ccccc2Cl)S(=O)(=O)N1Cc1ccccc1Cl | 4.48 | > 56
